Results taken from ChEMBL document CHEMBL4000256, “Light-Regulated NO Release as a Novel Strategy To Overcome Doxorubicin Multidrug Resistance” (ACS Med Chem Lett, 2017).
Activity calls are given as the source filed them. No cut-off for these calls is given here.

What was measured:
[1] = Half life in DMEM medium; assay type: physicochemical
Homo sapiens [2] = organism: Homo sapiens; experiment: Inhibition of Pgp in 7 mW/cm'2 irradiated human M14 cells assessed as reduction in P-gp ATPase activity at 5 uM measured after 20 mins by spectrophotometric method
Outline: (§1)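 M14 melanoma cells held 20 min at room temperature in PBS under 400 nm light (7 mW/cm2) with 5 μM compound, alone or with equimolar doxorubicin. Transporter ATPase activity then measured; n = 3.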

[3] = molecular target: Multidrug resistance-associated protein 1 (Homo sapiens, UniProt P33527); experiment: Inhibition of MRP1 in 7 mW/cm'2 irradiated human M14 cells assessed as reduction in MRP1 ATPase activity at 5 uM measured after 20 mins by spectrophotometric method; outline: as §1
[4] = Stability of the compound in PBS with 3% DMSO; assay type: physicochemical; settings: buffer
[5] = Stability in pH 7.4 PBS irradiated with 7 mW/cm2 light assessed as bleaching in NOP1 band at 10 uM up to 60 mins in presence of calf thymus DNA by absorption spectrum method; assay type: physicochemical; settings: buffer, pH 7.4, 1 h
Outline: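 Absorption spectra recorded after 0, 30, 40, 50 and 60 min irradiation at λexc 405 nm. Solution at 10 μM with 18 μM ct-DNA in PBS (pH 7.4, 10 mM, 3% DMSO).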

[6] = Induction of NO release in pH 7.4 PBS irradiated with 7 mW/cm2 light at 100 uM after 0.5 hrs by Griess assay
Outline: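 Cell-free solution, 100 μM, in PBS (pH 7.4, 10 mM, 3% DMSO) irradiated at 400 nm (7 mW/cm2) for varying times. Nitrite generated is quantified by Griess assay.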

[7] = Stability of the compound in pH 7.4 PBS at 100 uM incubated under dark condition for >0.5 hrs; assay type: physicochemical; settings: buffer, pH 7.4, 0.5 h
Fibroblast [8] = experiment: Dark toxicity against human fibroblasts at 5 uM measured after 20 mins by spectrophotometric method; assay type: cell-based
Outline: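 Human fibroblasts or rat H9c2 cardiomyocytes kept 20 min at room temperature in PBS, either in the dark or irradiated at λexc 400 nm, 7 mW/cm2, with or without 5 μM test agent. Cytotoxicity measured in triplicate; means ± SD, n = 3.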

[9] = molecular target: T1, Broad substrate specificity ATP-binding cassette transporter ABCG2 (Homo sapiens, UniProt Q9UNQ0); experiment: Inhibition of BCRP in 7 mW/cm'2 irradiated human M14 cells assessed as reduction in BCRP ATPase activity at 5 uM measured after 20 mins by spectrophotometric method; outline: as §1
T1 sequence (Q9UNQ0 whole entry): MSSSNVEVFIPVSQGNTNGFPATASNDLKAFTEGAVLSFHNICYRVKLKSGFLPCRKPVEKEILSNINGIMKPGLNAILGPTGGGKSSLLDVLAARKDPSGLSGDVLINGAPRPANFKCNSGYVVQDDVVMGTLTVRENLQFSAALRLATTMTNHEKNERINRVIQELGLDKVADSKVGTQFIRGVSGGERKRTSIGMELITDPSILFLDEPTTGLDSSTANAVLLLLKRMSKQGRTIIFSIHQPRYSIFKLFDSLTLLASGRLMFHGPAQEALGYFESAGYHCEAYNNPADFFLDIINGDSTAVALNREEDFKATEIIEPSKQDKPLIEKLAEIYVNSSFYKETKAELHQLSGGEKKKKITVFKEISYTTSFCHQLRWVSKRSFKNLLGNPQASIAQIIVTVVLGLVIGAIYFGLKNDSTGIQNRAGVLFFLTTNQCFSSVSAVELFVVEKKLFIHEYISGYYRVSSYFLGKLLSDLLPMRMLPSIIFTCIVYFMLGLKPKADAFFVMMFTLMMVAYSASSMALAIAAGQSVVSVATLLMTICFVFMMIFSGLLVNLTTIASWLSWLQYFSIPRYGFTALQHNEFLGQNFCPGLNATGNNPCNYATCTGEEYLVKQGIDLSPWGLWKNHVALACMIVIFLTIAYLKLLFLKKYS

Homo sapiens [10] = organism: Homo sapiens; experiment: Inhibition of Pgp in 7 mW/cm'2 irradiated human M14 cells assessed as nitration of tyrosine in pgp at 5 uM measured after 20 mins by immunoblotting
Outline: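 M14 melanoma cells held 20 min at room temperature in PBS under 400 nm light (7 mW/cm2) with 5 μM compound, alone or with equimolar doxorubicin. Nitrated ABC transporters (Pgp, MRP1, MRP4, BCRP) detected by immunoblot.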

H9c2 [11] = experiment: Cytotoxicity against 7 mW/cm'2 irradiated rat H9c2 cells at 5 uM coadministered with DOX measured after 20 mins by spectrophotometric method; assay type: cell-based; settings: h9c2, 20 min
Outline: (§2)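 Cells (M14 melanoma, human fibroblasts or rat H9c2 cardiomyocytes) kept 20 min at room temperature in PBS under 400 nm light (7 mW/cm2), alone or with 5 μM compound, given alone or with equimolar 5 μM doxorubicin. Damage read as extracellular LDH release. Triplicate measurements, n = 3.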

M14 [12] = experiment: Dark toxicity in human M14 cells assessed as increase in LDH release at 5 uM measured after 20 mins by spectrophotometric method; assay type: cell-based; settings: m14, 20 min
Outline: (§3)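 Cells (M14 melanoma, human fibroblasts or rat H9c2 cardiomyocytes) kept 20 min at room temperature in PBS in the dark, with 5 μM compound, given alone or with equimolar 5 μM doxorubicin. Cytotoxicity read as extracellular LDH release. Triplicate measurements, n = 3.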

H9c2 [13] = experiment: Dark toxicity against rat H9c2 cells at 5 uM measured after 20 mins co-incubated with doxorubicin by spectrophotometric method; assay type: cell-based; settings: h9c2, 20 min; outline: as §3
M14 [14] = experiment: Cytotoxicity against 7 mW/cm'2 irradiated human M14 cells assessed as increase in LDH release at 5 uM measured after 20 mins by spectrophotometric method; assay type: functional, cell-based; outline: as §2
Fibroblast [15] = experiment: Cytotoxicity against 7 mW/cm'2 irradiated human fibroblasts at 5 uM coadministered with DOX measured after 20 mins by spectrophotometric method; assay type: cell-based; outline: as §2

Multidrug resistance-associated protein 1, sequence (P33527 whole entry): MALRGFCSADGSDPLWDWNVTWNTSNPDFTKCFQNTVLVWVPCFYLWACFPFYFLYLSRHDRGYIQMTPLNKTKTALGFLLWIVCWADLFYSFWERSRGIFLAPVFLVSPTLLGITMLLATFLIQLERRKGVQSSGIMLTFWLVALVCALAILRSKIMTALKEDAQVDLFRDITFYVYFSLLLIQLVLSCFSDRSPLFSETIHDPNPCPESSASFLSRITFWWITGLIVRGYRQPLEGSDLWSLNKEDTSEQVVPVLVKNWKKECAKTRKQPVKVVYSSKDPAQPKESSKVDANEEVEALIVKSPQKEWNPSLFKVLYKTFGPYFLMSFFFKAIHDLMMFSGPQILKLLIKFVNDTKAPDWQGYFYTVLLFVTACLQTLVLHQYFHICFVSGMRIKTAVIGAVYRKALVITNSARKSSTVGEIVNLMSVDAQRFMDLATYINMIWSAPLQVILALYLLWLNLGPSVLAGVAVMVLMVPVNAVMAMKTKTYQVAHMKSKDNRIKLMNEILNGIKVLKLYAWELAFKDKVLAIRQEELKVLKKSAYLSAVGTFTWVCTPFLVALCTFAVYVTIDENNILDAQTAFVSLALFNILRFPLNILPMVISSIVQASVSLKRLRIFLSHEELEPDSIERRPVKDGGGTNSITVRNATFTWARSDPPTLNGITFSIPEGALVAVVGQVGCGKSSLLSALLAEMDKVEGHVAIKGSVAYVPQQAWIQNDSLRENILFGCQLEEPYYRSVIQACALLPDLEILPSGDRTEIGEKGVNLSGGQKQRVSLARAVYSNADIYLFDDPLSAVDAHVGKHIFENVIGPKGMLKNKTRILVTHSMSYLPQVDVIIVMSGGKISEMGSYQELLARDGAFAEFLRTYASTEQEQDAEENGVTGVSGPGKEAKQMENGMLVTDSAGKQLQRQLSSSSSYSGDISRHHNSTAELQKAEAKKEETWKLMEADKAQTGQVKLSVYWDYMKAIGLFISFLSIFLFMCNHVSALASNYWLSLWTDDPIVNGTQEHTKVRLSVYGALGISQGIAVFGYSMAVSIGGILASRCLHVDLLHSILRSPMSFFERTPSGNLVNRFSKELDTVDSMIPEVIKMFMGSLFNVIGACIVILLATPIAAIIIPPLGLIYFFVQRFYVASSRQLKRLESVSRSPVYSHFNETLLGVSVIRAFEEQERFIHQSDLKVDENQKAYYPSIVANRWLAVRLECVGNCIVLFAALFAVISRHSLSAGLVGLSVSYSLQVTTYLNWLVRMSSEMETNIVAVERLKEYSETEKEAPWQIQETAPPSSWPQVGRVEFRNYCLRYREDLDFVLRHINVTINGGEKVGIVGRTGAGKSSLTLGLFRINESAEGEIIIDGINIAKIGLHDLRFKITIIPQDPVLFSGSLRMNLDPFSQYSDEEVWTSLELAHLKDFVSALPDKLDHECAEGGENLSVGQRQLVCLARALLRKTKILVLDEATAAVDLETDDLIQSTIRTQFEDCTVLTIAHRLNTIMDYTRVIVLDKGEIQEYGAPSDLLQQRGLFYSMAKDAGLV

| half-life [1] [h] | Stability [4] | Stability [5] | Stability [7] | Structure (SMILES) | inhibition (Homo sapiens [2]) | inhibition (INH) [3] | Activity [6] | Activity (Fibroblast [8]) | inhibition (INH) [9] | inhibition (Homo sapiens [10]) | Activity (H9c2 [11]) | Activity (M14 [12]) | Activity (H9c2 [13]) | Activity (M14 [14]) | Activity (Fibroblast [15]) |
| --- | --- | --- | --- | --- | --- | --- | --- | --- | --- | --- | --- | --- | --- | --- | --- |
| > 24 | Stable | Stable | Stable | COc1cccc2c1C(=O)c1c(O)c3c(c(O)c1C2=O)C[C@@](O)(C(=O)COC(=O)c1ccc(C(=O)NCCCNc2ccc([N+](=O)[O-])c(C(F)(F)F)c2)cc1)C[C@@H]3O[C@H]1C[C@H](N)[C@H](O)[C@H](C)O1.Cl | Active | Active | Active | Non-Toxic | Active | Active |  |  |  |  |  |
|  |  |  |  | NCCCNc1ccc([N+](=O)[O-])c(C(F)(F)F)c1 | Active | Active | Active | Non-Toxic | Active | Active | Non-Toxic | Non-Toxic | Non-Toxic | inactive | Non-Toxic |
